# What was measured:
# [1] = molecular target: Beta-1 adrenergic receptor (Homo sapiens, UniProt P08588); experiment: Displacement of [125I]-cyanopindolol from recombinant human beta-1 adrenergic receptor expressed in CHO cell membranes after 1 hr by scintillation counting analysis
# [2] = molecular target: T1, Beta-3 adrenergic receptor (Homo sapiens, UniProt P13945); experiment: Agonist activity at human beta-3 adrenergic receptor expressed in CHO cells assessed as increase in intracellular cAMP accumulation at 10^-10 to 10^-5 M after 30 mins by time-resolved fluorescence assay relative to R-(-)isoproterenol; assay type: functional, cell-based
# Outline: (§1)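 CHO cells stably transfected with cloned β3-AR, harvested after 3 days subculture with enzyme-free dissociation, 6000 cells in HBSS with 5 mM HEPES, 0.1% BSA and 0.6 mM IBMX. Ligand at 10⁻¹⁰ to 10⁻⁵ M final, 30 min room temperature with labeled cAMP antibody; LANCE TR-FRET read after 1 h detection, cAMP from standard curve.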
# [3] = molecular target: Beta-2 adrenergic receptor (Homo sapiens, UniProt P07550); experiment: Displacement of [125I]-cyanopindolol from recombinant human beta-2 adrenergic receptor expressed in CHO cell membranes after 1 hr by scintillation counting analysis
# [4] = molecular target: T1, Beta-3 adrenergic receptor; experiment: Agonist activity at human beta-3 adrenergic receptor expressed in CHO cells assessed as increase in intracellular cAMP accumulation after 30 mins by time-resolved fluorescence assay; assay type: functional, cell-based; outline: as §1
# [5] = Apparent permeability in MDCK2 cells; assay type: ADME, cell-based, Canis lupus familiaris, MDCK-II; conditions: dog, MDCK
# [6] = (§2) Fraction unbound in Sprague-Dawley rat plasma at 1 mg/kg, iv and 2 mg/kg, po; assay type: ADME, organism-based; conditions: Sprague-Dawley, plasma
# [7] = Intrinsic clearance in rat liver microsomes; assay type: ADME; conditions: read-out: CLH
# [8] = Oral bioavailability in Sprague-Dawley rat at 2 mg/kg; assay type: ADME, organism-based; conditions: in vivo
# [9] = Plasma clearance in Sprague-Dawley rat at 1 mg/kg, iv and 2 mg/kg, po; assay type: ADME, organism-based
# [10] = Half life in Sprague-Dawley rat at 1 mg/kg, iv and 2 mg/kg, po; assay type: ADME, organism-based; conditions: in vivo
# [11] = molecular target: Voltage-gated inwardly rectifying potassium channel KCNH2 (Homo sapiens, UniProt Q12809); experiment: Inhibition of human ERG
# Sequence of Voltage-gated inwardly rectifying potassium channel KCNH2 (Q12809 whole entry): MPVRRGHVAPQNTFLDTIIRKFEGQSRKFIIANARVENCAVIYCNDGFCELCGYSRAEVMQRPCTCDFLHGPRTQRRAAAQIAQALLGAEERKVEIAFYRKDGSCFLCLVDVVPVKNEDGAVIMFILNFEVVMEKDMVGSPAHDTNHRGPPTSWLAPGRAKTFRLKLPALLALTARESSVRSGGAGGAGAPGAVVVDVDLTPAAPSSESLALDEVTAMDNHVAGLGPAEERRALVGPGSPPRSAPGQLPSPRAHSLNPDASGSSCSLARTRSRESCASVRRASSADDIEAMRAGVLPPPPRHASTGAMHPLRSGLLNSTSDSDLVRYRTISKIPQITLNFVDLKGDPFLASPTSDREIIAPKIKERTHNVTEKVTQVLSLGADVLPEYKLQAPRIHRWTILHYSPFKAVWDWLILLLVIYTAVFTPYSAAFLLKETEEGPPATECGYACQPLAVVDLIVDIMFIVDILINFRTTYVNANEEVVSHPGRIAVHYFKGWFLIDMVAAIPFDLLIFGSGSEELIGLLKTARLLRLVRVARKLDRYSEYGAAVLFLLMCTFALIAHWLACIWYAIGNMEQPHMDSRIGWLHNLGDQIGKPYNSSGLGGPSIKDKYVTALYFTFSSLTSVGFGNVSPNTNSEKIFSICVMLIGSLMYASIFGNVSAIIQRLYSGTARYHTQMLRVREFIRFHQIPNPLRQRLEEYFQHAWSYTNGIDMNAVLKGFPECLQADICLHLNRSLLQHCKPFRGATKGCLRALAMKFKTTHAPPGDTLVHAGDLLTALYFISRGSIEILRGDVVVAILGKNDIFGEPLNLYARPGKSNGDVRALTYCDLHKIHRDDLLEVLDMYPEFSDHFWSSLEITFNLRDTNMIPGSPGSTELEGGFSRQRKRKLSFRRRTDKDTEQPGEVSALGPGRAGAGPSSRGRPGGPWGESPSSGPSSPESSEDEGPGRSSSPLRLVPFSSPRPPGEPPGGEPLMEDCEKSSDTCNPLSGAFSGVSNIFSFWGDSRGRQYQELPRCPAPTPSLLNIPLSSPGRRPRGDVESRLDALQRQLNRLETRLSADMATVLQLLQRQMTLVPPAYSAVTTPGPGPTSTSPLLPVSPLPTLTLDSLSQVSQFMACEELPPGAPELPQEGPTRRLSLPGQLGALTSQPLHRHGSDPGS
# [12] = molecular target: Beta-3 adrenergic receptor (Canis lupus familiaris, UniProt O02662); experiment: Agonist activity at dog beta-3 adrenergic receptor expressed in CHO cells assessed as increase in intracellular cAMP accumulation after 30 mins by time-resolved fluorescence assay; assay type: functional, cell-based; outline: as §1
# [13] = molecular target: Beta-3 adrenergic receptor (Macaca mulatta, UniProt Q28524); experiment: Agonist activity at rhesus monkey beta-3 adrenergic receptor expressed in CHO cells assessed as increase in intracellular cAMP accumulation after 30 mins by time-resolved fluorescence assay; assay type: functional, cell-based; outline: as §1
# [14] = molecular target: Beta-3 adrenergic receptor (Canis lupus familiaris) (UniProt O02662); experiment: Agonist activity at dog beta-3 adrenergic receptor expressed in CHO cells assessed as increase in intracellular cAMP accumulation at 10^-10 to 10^-5 M after 30 mins by time-resolved fluorescence assay relative to R-(-)isoproterenol; assay type: functional, cell-based; outline: as §1
# [15] = molecular target: Sodium-dependent serotonin transporter (Homo sapiens, UniProt P31645); experiment: Inhibition of human SERT expressed in HEK293 cells incubated for 30 mins prior to fluorescent substrate addition measured after 30 mins by fluorescent dye uptake assay; assay type: cell-based
# Sequence of Sodium-dependent serotonin transporter (P31645 whole entry): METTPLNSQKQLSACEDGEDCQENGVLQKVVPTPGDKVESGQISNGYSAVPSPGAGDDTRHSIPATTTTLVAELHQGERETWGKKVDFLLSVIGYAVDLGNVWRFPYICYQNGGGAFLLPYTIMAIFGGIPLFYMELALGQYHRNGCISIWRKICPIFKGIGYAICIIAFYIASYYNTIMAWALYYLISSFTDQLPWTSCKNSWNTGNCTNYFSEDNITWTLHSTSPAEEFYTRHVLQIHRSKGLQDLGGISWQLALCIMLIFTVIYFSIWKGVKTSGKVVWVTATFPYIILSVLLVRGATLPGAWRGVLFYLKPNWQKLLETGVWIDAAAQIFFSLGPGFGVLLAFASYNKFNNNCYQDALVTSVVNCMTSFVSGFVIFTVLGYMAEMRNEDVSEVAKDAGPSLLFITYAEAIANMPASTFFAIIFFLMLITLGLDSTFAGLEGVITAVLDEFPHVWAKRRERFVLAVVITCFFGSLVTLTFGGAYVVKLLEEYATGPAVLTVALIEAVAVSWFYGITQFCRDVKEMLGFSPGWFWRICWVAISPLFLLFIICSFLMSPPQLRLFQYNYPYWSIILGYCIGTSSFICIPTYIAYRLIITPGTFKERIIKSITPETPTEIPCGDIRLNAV
# Outline: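 HEK293 stably expressing human SERT, 20000 cells/well plated overnight at 37 °C, then in HBSS with 20 mM HEPES and 0.1% BSA. Compound added from 100× DMSO stock, 30 min at 37 °C, then fluorescent transporter substrate for 30 more min. Fluorescence read at 440/520 nm, normalized to DMSO (0%) and 10 μM fluoxetine (100%), four-parameter fit for IC50.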
# [16] = molecular target: Voltage-dependent L-type calcium channel subunit alpha-1C (Homo sapiens, UniProt Q13936); experiment: Displacement of [3H]-diltiazem from human CaV1.2
# Cytochrome P450 2C9 = Cytochrome P450 2C9 (Homo sapiens, UniProt P11712); experiment: Inhibition of CYP2C9 in human liver microsomes assessed as diclofenac alpha'-hydroxylation; assay type: ADME
# Sequence of Cytochrome P450 2C9 (P11712 whole entry): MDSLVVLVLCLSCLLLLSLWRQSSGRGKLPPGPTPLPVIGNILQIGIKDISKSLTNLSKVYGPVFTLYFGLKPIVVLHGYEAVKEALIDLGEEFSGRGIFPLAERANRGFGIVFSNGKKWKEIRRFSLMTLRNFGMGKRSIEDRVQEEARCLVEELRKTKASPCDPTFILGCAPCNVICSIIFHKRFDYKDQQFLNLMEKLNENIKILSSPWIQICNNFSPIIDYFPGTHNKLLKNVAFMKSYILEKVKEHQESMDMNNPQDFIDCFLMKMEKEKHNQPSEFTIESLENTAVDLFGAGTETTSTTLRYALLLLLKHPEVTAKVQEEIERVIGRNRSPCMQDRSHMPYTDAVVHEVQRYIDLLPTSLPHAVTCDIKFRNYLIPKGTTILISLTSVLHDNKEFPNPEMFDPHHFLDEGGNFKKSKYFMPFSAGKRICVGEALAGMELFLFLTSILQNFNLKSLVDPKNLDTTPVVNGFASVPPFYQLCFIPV
# [17] = molecular target: Beta-3 adrenergic receptor (Macaca mulatta) (UniProt Q28524); experiment: Agonist activity at rhesus monkey beta-3 adrenergic receptor expressed in CHO cells assessed as increase in intracellular cAMP accumulation at 10^-10 to 10^-5 M after 30 mins by time-resolved fluorescence assay relative to R-(-)isoproterenol; assay type: functional, cell-based; outline: as §1
# [18] = molecular target: Beta-3 adrenergic receptor (Rattus norvegicus, UniProt P26255); experiment: Agonist activity at rat beta-3 adrenergic receptor expressed in CHO cells assessed as increase in intracellular cAMP accumulation after 30 mins by time-resolved fluorescence assay; assay type: functional, cell-based; outline: as §1
# [19] = molecular target: Sodium channel protein type 5 subunit alpha (Homo sapiens, UniProt Q14524); experiment: Inhibition of human NaV1.5
# Sequence of Sodium channel protein type 5 subunit alpha (Q14524 whole entry): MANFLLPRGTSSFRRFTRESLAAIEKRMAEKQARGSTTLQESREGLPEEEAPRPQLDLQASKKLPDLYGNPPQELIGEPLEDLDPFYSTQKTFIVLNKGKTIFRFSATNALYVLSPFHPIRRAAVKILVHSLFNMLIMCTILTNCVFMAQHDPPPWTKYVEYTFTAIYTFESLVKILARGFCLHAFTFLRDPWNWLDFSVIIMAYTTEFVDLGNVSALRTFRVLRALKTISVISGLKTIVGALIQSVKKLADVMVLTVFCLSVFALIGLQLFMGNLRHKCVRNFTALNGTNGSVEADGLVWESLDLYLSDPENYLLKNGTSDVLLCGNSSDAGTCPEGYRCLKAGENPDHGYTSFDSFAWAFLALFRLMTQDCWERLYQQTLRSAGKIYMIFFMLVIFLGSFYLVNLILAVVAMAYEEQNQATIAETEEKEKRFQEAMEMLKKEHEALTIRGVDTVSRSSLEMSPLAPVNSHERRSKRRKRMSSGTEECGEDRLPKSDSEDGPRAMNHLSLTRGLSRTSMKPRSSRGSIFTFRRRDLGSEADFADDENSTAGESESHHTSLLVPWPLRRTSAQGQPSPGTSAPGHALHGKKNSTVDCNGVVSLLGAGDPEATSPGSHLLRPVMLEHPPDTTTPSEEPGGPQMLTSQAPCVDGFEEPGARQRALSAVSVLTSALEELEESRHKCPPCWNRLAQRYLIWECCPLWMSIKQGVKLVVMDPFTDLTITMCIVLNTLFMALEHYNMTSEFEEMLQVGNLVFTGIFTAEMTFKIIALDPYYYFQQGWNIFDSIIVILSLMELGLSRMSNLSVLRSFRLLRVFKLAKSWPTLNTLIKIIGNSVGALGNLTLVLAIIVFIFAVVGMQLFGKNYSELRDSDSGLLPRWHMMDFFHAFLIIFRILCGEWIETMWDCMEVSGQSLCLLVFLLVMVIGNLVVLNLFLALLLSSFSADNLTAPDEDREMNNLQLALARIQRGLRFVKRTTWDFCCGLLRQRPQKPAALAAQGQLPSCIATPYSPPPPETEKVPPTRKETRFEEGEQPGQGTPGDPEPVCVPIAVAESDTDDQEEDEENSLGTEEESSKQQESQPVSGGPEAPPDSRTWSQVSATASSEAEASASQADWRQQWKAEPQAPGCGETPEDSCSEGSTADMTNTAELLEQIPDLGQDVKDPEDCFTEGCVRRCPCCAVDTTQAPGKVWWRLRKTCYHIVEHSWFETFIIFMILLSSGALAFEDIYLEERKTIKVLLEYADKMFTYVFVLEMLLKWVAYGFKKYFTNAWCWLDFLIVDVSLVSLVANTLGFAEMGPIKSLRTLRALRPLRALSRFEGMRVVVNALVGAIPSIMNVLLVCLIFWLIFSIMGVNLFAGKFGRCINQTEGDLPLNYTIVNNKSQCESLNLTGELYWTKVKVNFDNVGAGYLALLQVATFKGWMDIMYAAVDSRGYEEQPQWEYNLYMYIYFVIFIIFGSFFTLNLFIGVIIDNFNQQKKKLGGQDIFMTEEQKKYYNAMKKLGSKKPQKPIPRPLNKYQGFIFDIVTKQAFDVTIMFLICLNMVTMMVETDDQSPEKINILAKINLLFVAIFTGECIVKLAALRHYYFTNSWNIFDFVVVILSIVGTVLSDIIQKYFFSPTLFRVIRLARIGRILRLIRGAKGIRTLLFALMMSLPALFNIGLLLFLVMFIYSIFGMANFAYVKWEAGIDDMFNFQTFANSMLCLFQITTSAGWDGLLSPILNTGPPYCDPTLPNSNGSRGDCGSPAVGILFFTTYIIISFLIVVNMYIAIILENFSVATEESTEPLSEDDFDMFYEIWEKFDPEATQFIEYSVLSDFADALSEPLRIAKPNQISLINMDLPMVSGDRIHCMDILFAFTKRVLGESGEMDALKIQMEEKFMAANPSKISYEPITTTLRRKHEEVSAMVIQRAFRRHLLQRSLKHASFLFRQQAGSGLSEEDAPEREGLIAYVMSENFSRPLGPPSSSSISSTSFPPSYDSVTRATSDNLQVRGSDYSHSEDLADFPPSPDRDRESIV
# [20] = molecular target: Beta-3 adrenergic receptor (Rattus norvegicus) (UniProt P26255); experiment: Agonist activity at rat beta-3 adrenergic receptor expressed in CHO cells assessed as increase in intracellular cAMP accumulation at 10^-10 to 10^-5 M after 30 mins by time-resolved fluorescence assay relative to R-(-)isoproterenol; assay type: functional, cell-based; outline: as §1
# Cytochrome P450 2D6 = Cytochrome P450 2D6 (Homo sapiens, UniProt P10635); experiment: Inhibition of CYP2D6 in human liver microsomes assessed as dextromethorphan O-demethylation; assay type: ADME
# Cytochrome P450 3A4 = Cytochrome P450 3A4 (Homo sapiens, UniProt P08684); experiment: Inhibition of CYP3A4 in human liver microsomes assessed as testosterone 6beta-hydroxylation; assay type: ADME
# Homo sapiens = species: Homo sapiens; experiment: Selectivity ratio of IC50 for human SERT to EC50 for human beta-3 adrenergic receptor
# Plasma = experiment: as §2; assay type: ADME, organism-based; conditions: in vivo, BLD = below limit of detection
# Sequence of Beta-1 adrenergic receptor (P08588 whole entry): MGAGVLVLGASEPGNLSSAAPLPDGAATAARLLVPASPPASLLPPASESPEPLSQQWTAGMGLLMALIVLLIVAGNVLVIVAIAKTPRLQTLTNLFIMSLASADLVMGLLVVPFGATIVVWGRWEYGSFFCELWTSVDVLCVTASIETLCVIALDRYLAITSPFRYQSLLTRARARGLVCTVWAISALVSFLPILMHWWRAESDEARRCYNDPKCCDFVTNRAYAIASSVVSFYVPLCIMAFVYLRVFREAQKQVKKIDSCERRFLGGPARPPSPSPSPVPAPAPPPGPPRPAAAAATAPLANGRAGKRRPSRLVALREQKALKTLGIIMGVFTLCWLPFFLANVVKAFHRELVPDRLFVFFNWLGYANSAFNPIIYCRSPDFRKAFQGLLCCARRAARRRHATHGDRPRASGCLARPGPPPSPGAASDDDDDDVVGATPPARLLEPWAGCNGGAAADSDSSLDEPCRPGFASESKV
Compound,IC50 [1] [µM],Activity [2] [%],IC50 [3] [µM],EC50 [4] [nM],clearance [9] [mL/min/kg],half-life [10] [h],also measured
O=C(Nc1ccc(C[C@@H]2CC[C@H]([C@H](O)c3cccnc3)N2)cc1)[C@@H]1CCc2sc(-c3ccc(F)cc3)nc21,13.3,15,2.47,8.78,–,–,–
Nc1nc2c(s1)CC[C@H]2C(=O)Nc1ccc(C[C@@H]2CC[C@H]([C@H](O)c3cccc(Cl)c3)N2)cc1,> 20,93,8.45,0.15,–,–,–
O=C(Nc1ccc(C[C@@H]2CC[C@H]([C@H](O)c3cccnc3)N2)cc1)[C@@H]1CCc2sc(C3CC3)nc21,> 20,43,> 20,12.4,–,–,–
O=C(Nc1ccc(C[C@@H]2CC[C@H]([C@H](O)c3ccccc3)N2)cc1)[C@@H]1CCc2scnc21,> 20,101,> 20,0.64,80,1,Papp [5]: 24 ×10⁻⁶ cm/s; fraction unbound [6]: 0.1; CLint scaled [7]: 68 mL/min/kg; bioavailability [8]: 12%
Nc1nc2c(s1)CC[C@H]2C(=O)Nc1ccc(C[C@@H]2CC[C@H]([C@H](O)c3cccc(F)c3)N2)cc1,> 20,94,> 20,0.04,–,–,IC50 [11]: 4 µM
C[C@H](C(=O)Nc1ccc(C[C@@H]2CC[C@H]([C@H](O)c3ccccc3)N2)cc1)c1csc(N)n1,> 20,85,> 20,0.67,–,–,–
CCC[C@@H](C(=O)Nc1ccc(C[C@@H]2CC[C@H]([C@H](O)c3ccccc3)N2)cc1)c1csc(N)n1,> 20,66,> 20,0.88,–,–,–
Nc1nc2c(s1)CCCC[C@H]2C(=O)Nc1ccc(C[C@@H]2CC[C@H]([C@H](O)c3ccccc3)N2)cc1,> 20,70,> 20,1.86,–,–,–
Nc1nc2c(s1)CCC[C@H]2C(=O)Nc1ccc(C[C@@H]2CC[C@H]([C@H](O)c3ccccc3)N2)cc1,> 20,103,> 20,0.21,185,3,Papp [5]: 5 ×10⁻⁶ cm/s; fraction unbound [6]: 0.14; CLint scaled [7]: 63 mL/min/kg; bioavailability [8]: 0%
CCc1nc2c(s1)CC[C@H]2C(=O)Nc1ccc(C[C@@H]2CC[C@H]([C@H](O)c3ccccc3)N2)cc1,> 20,37,> 20,1.95,–,–,–
C[C@@H](C(=O)Nc1ccc(C[C@@H]2CC[C@H]([C@H](O)c3cccnc3)N2)cc1)n1cccn1,> 20,102,> 20,16.7,34,2,bioavailability [8]: 29%
CC(C)[C@@H](C(=O)Nc1ccc(C[C@@H]2CC[C@H]([C@H](O)c3ccccc3)N2)cc1)c1csc(N)n1,> 20,85,> 20,1.6,–,–,–
Nc1nc2c(s1)CC[C@H]2C(=O)Nc1ccc(C[C@@H]2CC[C@H]([C@H](O)c3ccccc3)N2)cc1,> 20,91,> 20,0.15,50,4,EC50 [12]: 0.00019 µM; EC50 [13]: 0.06 nM; Papp [5]: 5 ×10⁻⁶ cm/s; Activity [14]: 102%; fraction unbound [6]: 0.18; IC50 [15]: 1.22 µM; CLint scaled [7]: 59 mL/min/kg; IC50 [16]: > 30 µM; IC50 (Cytochrome P450 2C9): > 100 µM; Activity [17]: 78%; EC50 [18]: 0.0013 µM; IC50 [19]: 5.6 µM; IC50 [11]: 12.7 µM; Activity [20]: 100%; IC50 (Cytochrome P450 2D6): 18.3 µM; bioavailability [8]: 6%; IC50 (Cytochrome P450 3A4): 86 µM
O=C(Cn1cccn1)Nc1ccc(C[C@@H]2CC[C@H]([C@H](O)c3cccnc3)N2)cc1,> 20,72,> 20,76.7,–,–,–
Cc1nc2c(s1)CC[C@H]2C(=O)Nc1ccc(C[C@@H]2CC[C@H]([C@H](O)c3cccnc3)N2)cc1,> 20,89,> 20,1.15,25,1,Papp [5]: 17 ×10⁻⁶ cm/s; fraction unbound [6]: 0.11; IC50 [15]: 0.089 µM; CLint scaled [7]: 62 mL/min/kg; IC50 [16]: > 30 µM; IC50 (Cytochrome P450 2C9): 67.2 µM; IC50 [19]: > 30 µM; IC50 [11]: 12 µM; Ratio IC50/EC50 (Homo sapiens): 77; IC50 (Cytochrome P450 2D6): > 100 µM; bioavailability [8]: 46%; IC50 (Cytochrome P450 3A4): 41.8 µM
Nc1nc2c(s1)CC[C@H]2C(=O)Nc1ccc(C[C@@H]2CC[C@H]([C@H](O)c3cccnc3)N2)cc1,> 20,101,> 20,0.37,32,4,Papp [5]: < 1 ×10⁻⁶ cm/s; Fu (Plasma): BLD; CLint scaled [7]: 57 mL/min/kg; bioavailability [8]: 0%
Cc1nc2c(s1)CC[C@H]2C(=O)Nc1ccc(C[C@@H]2CC[C@H]([C@H](O)c3ccccc3)N2)cc1,> 20,96,> 20,0.48,87,1,Papp [5]: 26 ×10⁻⁶ cm/s; fraction unbound [6]: 0.05; CLint scaled [7]: 135 mL/min/kg; bioavailability [8]: 6%
C[C@@H](C(=O)Nc1ccc(C[C@@H]2CC[C@H]([C@H](O)c3ccccc3)N2)cc1)c1csc(N)n1,> 20,84,> 20,0.18,–,–,–
CCc1nc2c(s1)CC[C@H]2C(=O)Nc1ccc(C[C@@H]2CC[C@H]([C@H](O)c3cccnc3)N2)cc1,> 20,49,> 20,13.6,–,–,–
Nc1nc2c(s1)CC[C@H]2C(=O)Nc1ccc(C[C@@H]2CC[C@H]([C@H](O)c3ccc(F)cc3)N2)cc1,> 20,72,> 20,0.13,–,–,IC50 [11]: 5.6 µM
CC[C@@H](C(=O)Nc1ccc(C[C@@H]2CC[C@H]([C@H](O)c3ccccc3)N2)cc1)c1csc(N)n1,> 20,85,> 20,0.83,–,–,–
O=C(Nc1ccc(C[C@@H]2CC[C@H]([C@H](O)c3ccccc3)N2)cc1)[C@@H]1CCc2sc(-c3ccc(F)cc3)nc21,4.33,76,2.51,186,–,–,–
"Nc1nc(CC(=O)Nc2ccc(C[C@@H]3CCC([C@H](O)c4ccccc4)N3)cc2)cs1 (single isomer, unassigned)",> 20,92,> 20,–,11,8,Papp [5]: 5 ×10⁻⁶ cm/s; fraction unbound [6]: 0.06; IC50 [15]: 1.61 µM; CLint scaled [7]: 38 mL/min/kg; IC50 [16]: 8.2 µM; IC50 (Cytochrome P450 2C9): > 100 µM; IC50 [19]: > 30 µM; IC50 (Cytochrome P450 2D6): 2.2 µM; IC50 (Cytochrome P450 3A4): > 100 µM
Nc1nc2c(s1)CC[C@@H]2C(=O)Nc1ccc(C[C@@H]2CC[C@H]([C@H](O)c3ccccc3)N2)cc1,> 20,91,> 20,44.2,–,–,–

# From ChEMBL document CHEMBL3124772, “Design, synthesis, and evaluation of conformationally restricted acetanilides as potent and selective β3 adrenergic receptor agonists for the treatment of overactive bladder” (J Med Chem, 2014)
